Only some compounds are listed: those with a hit (about 5.6% of all), similar ones and a draw of the others.
CHOP inh: inhibitors of CHOP promoter induction, primary screen, cell-based, unfolded protein response, luciferase reporter | CHO-K1 CHOP-promoter luciferase, tunicamycin-induced, 15-18 h | inhibition, % at 10 µM | actives 3.8% (n = 220,000) | AID 2732, 2010;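 active = compounds that reduced the stress-induced luciferase reporter signal by more than about 70% of percent inhibition, limit read from the data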;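 also: 0% = tunicamycin plus vehicle and 100% = wells without tunicamycin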
XBP1 UPR activ: activators of adaptive XBP1 UPR arm, primary screen, cell-based, CHO-XBP1 luciferase reporter, luminescence, uHTS | actives 0.33% (n = 330,000) | activation, % at 20 µM | IRE1-XBP1 UPR activation; percent of tunicamycin response, DMSO as zero;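 active = versus positive control, 20 µM dose yields 30% or more activation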;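 also: 100% = tunicamycin at 10 µg/mL and 0% = DMSO only wells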
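Material: CHO cell line with stable XBP1 luciferase reporter; schedule: 16-18 h cell attachment at 37 °C, then 6 h compound exposure; signal: glow luminescence from Steady-Glo reagent; medium: serum-containing F12 medium, 10% FBS; benchmarks: tunicamycin 10 µg/mL and vehicle-only wells; read-out: percent activation relative to tunicamycin reference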
UPR CHOP act: activators of apoptotic CHOP UPR arm, primary screen, cell-based, CHO-CHOP luciferase reporter, luminescence, uHTS; AID 449763, 2010; UPR activation; percent of tunicamycin response over DMSO baseline; actives 0.34% (n = 330,000); activation, % at 10 µM;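 active = at 10 µM dose, activation of 40% or more, normalized to positive control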;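 also: 100% = tunicamycin at 10 µg/mL and 0% = DMSO alone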
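Evaluation: % reporter activation, DMSO baseline versus tunicamycin full activation; System: CHO-CHOP luciferase reporter cell line; Input: 500 cells/well; Incubation: 6 h compound treatment, 37 °C; Measured by: Steady-Glo luciferase luminescence; Dosing: one dose, 10 µM in 0.5% DMSO; Buffer or medium: F12 medium, 10% FBS; Benchmarks: positive tunicamycin 10 µg/mL, negative DMSO alone.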
GRIN3A LBD mod: binders of NR3A ligand-binding domain, primary screen, biophysical, differential scanning fluorimetry, uHTS; Glutamate receptor ionotropic, NMDA 3A (GRIN3A) ligand-binding domain; NR3A LBD differential scanning fluorimetry, Tm shift; 0% = protein alone, 100% = glycine-bound protein; Tm shift relative to glycine control, % at 25 µM; actives 2.5% (n = 340,000);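 active = melting temperature shift of at least 10% of the positive control shift, at one fixed dose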
aDG glyco act: activators of alpha-DG glycosylation, primary screen, uHTS, Pro5-aDG cells, AlphaScreen; alpha-DG glycosylation AlphaScreen (IIH6); 0% Pro5, 100% B10-LARGE cell signal; activation, % at 10 µM; actives 0.22% (n = 360,000);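 active = activation of at least 8% versus controls, or a plate z-score of at least 8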;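 also: Pro5 are CHO cells carrying HIG-tagged alpha-DG that lacks glycosylation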
MPTP block: mitochondrial permeability transition pore inhibitors, primary screen, biochemical, isolated mouse mitochondria, absorbance. Ca2+ swelling absorbance, 30 min. inhibition, % at 10 µM. actives 1.4% (n = 360,000);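 active = inhibition of 50% or more, scaled per plate between neutral and stimulator controls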;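 also: 0% = DMSO wells given calcium and 100% = 1 mM EGTA wells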
* marks the source's active call; other numbers are inactive results; · = no result given.

SMILES	CHOP inh	XBP1 UPR activ	UPR CHOP act	GRIN3A LBD mod	aDG glyco act	MPTP block
COc1cccc(NC(=O)c2ccccc2-c2nc(-c3ccc(Cl)cc3)no2)c1	64.3	-0.6	-2.7	15.9*	0.3	3.9
Cc1ccc(CC(=O)Nc2cccnc2)cc1	9.0	0.7	-1.1	-3.1	0.0	1.5
Cn1cc(CN2CCCC(C(=O)Nc3cccc(-c4cc5ccccc5[nH]4)c3)C2)cn1 (stereo not given)	·	0.8	3.8	-4.3	1.2	0.4
CC(c1ccco1)N(C(=O)C12CC3CC(CC(C)(C3)C1)C2)c1ccccn1 (stereo not given)	87.2*	-6.6	-1.2	-6.9	0.3	-1.7
COc1ccc(C(=O)NCC(=O)OCC(=O)Nc2cccc(S(=O)(=O)N3CCCC3)c2)cc1	-7.5	-3.1	0.1	-0.4	0.1	2.9
COc1ccc(NC(=O)CN(C)C(=O)c2cc(-c3ccc(Cl)cc3)nc3ccccc23)cc1	·	-3.5	2.2	13.5*	-0.2	0.6
CC(=O)c1ccc(NC(=O)CSc2n[nH]c(-c3cccnc3)n2)cc1	·	0.7	2.5	-18.9	0.0	-1.0
O=C(Nc1ccc2nc(-c3ccco3)[nH]c2c1)c1ccco1	-7.1	4.4	4.0	-1.7	-0.2	-1.6
CC1(C(=O)NCCOc2ccccc2Cl)CC1(Cl)Cl (stereo not given)	·	-2.5	-0.2	0.1	-0.1	5.4
O=C(COc1ccc(Br)cc1)N(Cc1ccco1)C1CCS(=O)(=O)C1 (stereo not given)	·	-5.2	2.5	-1.5	-0.2	-1.7
Cc1ccc(S(=O)(=O)N2CCOCC2)cc1C(=O)O	-10.1	-2.5	1.7	1.3	0.0	-0.4
O=c1[nH]c(Cc2ccccc2)nc2scc(-c3ccccc3)c12	80.1*	0.5	-1.5	1.6	0.4	-1.6
O=C(Cc1cccc(C(F)(F)F)c1)OCN1C(=O)c2ccccc2C1=O	·	-2.2	1.4	1.7	0.1	2.4
COc1ccccc1N1CCN(C(=O)c2c(C)noc2C)CC1	3.7	-2.4	-0.1	0.2	-0.2	3.0
Cc1ccc(CNC(=O)Cn2nnc(C(=O)Nc3cc(C)ccc3C)c2N)cc1	·	-0.9	0.0	14.8*	0.5	-0.5
O=c1cc(N2CCCCC2)c(-c2ccccc2)nn1Cc1ccc(F)cc1	81.5*	-7.6	2.1	-1.0	0.4	-0.2
O=C(N/N=C/c1ccc(Cl)cc1)c1cc(-c2cccnc2)nc2ccccc12	83.9*	7.3	0.2	-5.2	0.0	1.4
CC(=O)N(C)c1cccc(-c2ccc3nnc(C)n3n2)c1	·	-1.2	1.0	-0.7	0.1	1.0
CC(=O)Nc1ccccc1N(CC(O)Cn1c2ccccc2c2ccccc21)S(=O)(=O)c1ccc(C)cc1 (stereo not given)	30.5	2.0	1.3	12.6*	0.6	19.3
Cc1ccc(Cl)c(OC(=O)c2ccc(N3CCOCC3)c([N+](=O)[O-])c2)c1	30.6	2.1	2.4	22.1*	-0.1	6.1
O=C(C/C=N\OCc1ccc([N+](=O)[O-])cc1)Nc1ccc(Cl)cc1	24.6	-3.6	-2.0	-17.0	0.0	0.5
CCOc1cc(/C=N/NS(=O)(=O)c2ccccc2)ccc1OS(=O)(=O)c1ccc(C)cc1	86.7*	-4.0	-1.5	20.0*	0.0	4.0
CCOC(=O)COc1cc(-n2c(=S)[nH]c3cc(OC)c(OC)cc3c2=O)c(Cl)cc1Cl	6.0	0.2	-0.5	12.6*	0.0	4.7
Cc1ccc(-n2nc3c([n+]2[O-])CCc2c-3no[n+]2[O-])cc1	89.9*	-6.0	-1.2	-1.9	1.3	1.5
COc1cc(CCCN2C(=S)NC[C@@H]2CC2CCCCC2)cc(OC)c1OC	9.8	-1.4	-1.0	-4.7	0.6	-0.5
SMILES	CHOP inh	XBP1 UPR activ	UPR CHOP act	GRIN3A LBD mod	aDG glyco act	MPTP block
O=C(CCc1ccccc1)c1c(O)cc(O)cc1O	-6.7	1.5	-0.3	13.3*	0.0	4.9
COc1cc(C(=O)N/C(=C\c2cn(S(=O)(=O)N(C)C)c3ccccc23)C(=O)N2CCCC2)cc(OC)c1OC	·	-0.5	2.9	-3.2	-0.1	0.1
Cc1ccc2c(c1)N=C(c1ccc(Cl)cc1)CO2	70.8*	-0.8	6.0	-7.7	0.7	1.4
CC(=O)N/C(=C\c1ccccc1)C(=O)OCC(=O)N(CC(C)C)c1c(N)n(Cc2ccccc2)c(=O)[nH]c1=O	·	2.7	0.3	-1.8	0.0	1.3
C/C(=C\C(=O)c1ccc(F)cc1)NCc1ccc2c(c1)OCO2	1.3	1.5	-0.8	14.5*	0.0	-0.5
O=C(Nc1ccc(-c2csc(Nc3ccc(Cl)cc3)n2)cc1)c1cccc(C(F)(F)F)c1	49.3	5.4	2.6	34.1*	·	·
CC(C)=CCc1c2c(c(O)c3c(=O)c4c(oc13)-c1cc(O)c(O)cc1OC4C=C(C)C)C=CC(C)(C)O2 (stereo not given)	·	-2.5	0.6	22.5*	·	·
CC(OC(=O)CN(C)S(=O)(=O)c1ccc(Cl)cc1)C(=O)Nc1cccc(Cl)c1 (stereo not given)	82.8*	-0.2	0.8	-0.3	0.1	17.4
Cc1ccc(CNC(=O)CNS(=O)(=O)c2ccc3c(c2)C(C)(C)C(=O)N3C)cc1	·	-2.4	-1.2	-0.2	-0.4	-1.0
CN1CCN(S(=O)(=O)c2ccc3c(c2)oc(=O)n3C)CC1	·	-0.4	6.3	-1.9	-0.2	-0.2
COc1cc(/C=C/C(=O)Nc2ccncc2)cc(OC)c1OC	2.6	-2.4	-0.9	-1.5	-0.2	-2.4
O=C(C1CCC1)N1CCN(c2cccc(C(F)(F)F)c2)CC1	·	0.5	3.2	-4.0	0.0	-0.1
CCOC(=O)N1CCN(S(=O)(=O)c2ccc(C(=O)Nc3sc4c(c3C(=O)OC)CCN(C)C4)cc2)CC1	·	23.6	0.4	-1.6	0.4	-0.2
CCOC(=O)c1c(-c2ccc(C)o2)csc1NC(=S)NC(=O)c1ccccc1Br	14.7	0.9	-0.8	2.6	-0.2	0.2
CC(C)CNS(=O)(=O)c1ccc(S(=O)(=O)N2CCCN(Cc3ccccc3)C2)cc1	37.5	-0.9	0.2	12.7*	0.0	0.8
O=C(Nc1nc(-c2cccc([N+](=O)[O-])c2)cs1)C(c1ccccc1)c1ccccc1	28.0	2.9	1.2	-1.0	-0.2	3.8
COc1ccc(CN(C)CC(=O)NC2CCCc3ccccc32)cc1OC (stereo not given)	1.8	0.7	-1.1	-0.7	0.3	-2.2
CCC(=O)c1ccc(N2CCN(C(=O)c3cc([N+](=O)[O-])ccc3N3CCN(C)CC3)CC2)c(F)c1	-36.5	-2.4	-2.4	14.2*	-0.3	0.1
O=C(/C=C/c1ccc(N2CCC(c3ccccc3)=N2)cc1)c1ccccc1	-22.3	3.2	4.0	29.6*	·	·

Source: PubChem (several laboratories)
